{"source": "paper PMC9292215", "about": "(Clinical Pharmacology and Therapeutics, 2021)", "key": {"[1]": {"system": "anandamide (AEA)", "assay": "Plasma anandamide", "format": "in vivo, human", "settings": "for AEA AUC0–24: Day 1; for AEA AUC0–τ: Day 10", "procedure,_shortened": "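In a double-blind, placebo-controlled multiple-dose part, healthy adult men and women in groups of eight (six active, two placebo) took oral test compound once daily for 10 days. They fasted at least 8 h before and 1 h after dosing. Plasma anandamide AUCs were taken on Days 1 and 10, with a Day 10/Day 1 ratio. Data are mean (CV%); tmax is median (range).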"}, "[2]": {"molecular_target": "T1, FAAH (Homo sapiens, UniProt O00519)", "T1 sequence (O00519 1-579)": "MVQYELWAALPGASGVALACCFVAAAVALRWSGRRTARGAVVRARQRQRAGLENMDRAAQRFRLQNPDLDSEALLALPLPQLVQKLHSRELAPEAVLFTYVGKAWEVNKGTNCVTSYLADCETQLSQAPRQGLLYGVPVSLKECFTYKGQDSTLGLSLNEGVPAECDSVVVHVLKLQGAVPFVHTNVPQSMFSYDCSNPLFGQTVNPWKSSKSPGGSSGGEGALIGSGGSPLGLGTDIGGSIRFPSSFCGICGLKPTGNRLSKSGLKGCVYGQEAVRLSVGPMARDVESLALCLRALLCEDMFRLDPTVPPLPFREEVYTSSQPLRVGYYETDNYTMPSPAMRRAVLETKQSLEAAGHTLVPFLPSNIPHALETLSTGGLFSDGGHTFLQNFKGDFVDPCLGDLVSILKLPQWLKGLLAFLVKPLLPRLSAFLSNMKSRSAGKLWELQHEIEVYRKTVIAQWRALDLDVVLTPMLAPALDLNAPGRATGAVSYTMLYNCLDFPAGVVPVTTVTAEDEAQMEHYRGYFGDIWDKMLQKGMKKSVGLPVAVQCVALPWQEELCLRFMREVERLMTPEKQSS", "assay": "Leukocyte FAAH activity in participants", "format": "in vivo", "procedure,_shortened": "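Healthy men and women aged 18–55 years (BMI 19–30 kg/m²) took single oral capsule doses of test compound (0.25–100 mg) or matching placebo in a double-blind design. They fasted at least 8 h before and 1 h after dosing. Leukocyte FAAH activity was followed after dosing and expressed as percent inhibition, judged by visual inspection. Values are means of six participants per group.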"}}}
{"smiles": "CN(C(=O)n1cnc(-c2ccc[n+]([O-])c2)c1)C1CCCCC1", "note": "[BIA 10-2474, 3-(1-(cyclohexyl(methyl)carbamoyl)-1H-imidazol-4-yl)pyridine 1-oxide]", "values": [{"measurement": "AEA Ratio (AUCD10/D1)", "setting": "[1]; 2.5 mg once daily", "result": 1.27}, {"measurement": "AEA AUC0–24", "setting": "[1]; 2.5 mg once daily", "result": "42.8 (17.1) ng⋅hour/mL"}, {"measurement": "AEA AUC0–τ", "setting": "[1]; 2.5 mg once daily", "result": "54.2 (9.41) ng⋅hour/mL"}, {"measurement": "AEA Ratio (AUCD10/D1)", "setting": "[1]; 5 mg once daily", "result": 1.25}, {"measurement": "AEA AUC0–24", "setting": "[1]; 5 mg once daily", "result": "44.9 (23.4) ng⋅hour/mL"}, {"measurement": "AEA AUC0–τ", "setting": "[1]; 5 mg once daily", "result": "56.3 (17.7) ng⋅hour/mL"}, {"measurement": "AEA Ratio (AUCD10/D1)", "setting": "[1]; 10 mg once daily", "result": 1.16}, {"measurement": "AEA AUC0–24", "setting": "[1]; 10 mg once daily", "result": "52.2 (19.3) ng⋅hour/mL"}, {"measurement": "AEA AUC0–τ", "setting": "[1]; 10 mg once daily", "result": "60.8 (17.9) ng⋅hour/mL"}, {"measurement": "AEA Ratio (AUCD10/D1)", "setting": "[1]; 20 mg once daily", "result": 1.22}, {"measurement": "AEA AUC0–24", "setting": "[1]; 20 mg once daily", "result": "51.2 (19.6) ng⋅hour/mL"}, {"measurement": "AEA AUC0–τ", "setting": "[1]; 20 mg once daily", "result": "62.8 (21.7) ng⋅hour/mL"}, {"measurement": "BIA 10-2474 plasma exposure giving relevant AEA increases", "setting": "[1]; achieved with 10 mg/day", "result": "around 1,500 ng⋅h/mL"}, {"measurement": "AEA AUC0–t", "setting": "[1]; single dose 0.25 mg", "result": "27.5 (34.1) ng⋅hour/mL"}, {"measurement": "AEA AUC0–t", "setting": "[1]; single dose 1.25 mg", "result": "68.0 (13.1) ng⋅hour/mL"}, {"measurement": "AEA AUC0–t", "setting": "[1]; single dose 2.5 mg", "result": "101 (17.2) ng⋅hour/mL"}, {"measurement": "AEA AUC0–t", "setting": "[1]; single dose 5 mg", "result": "109 (11.2) ng⋅hour/mL"}, {"measurement": "AEA AUC0–t", "setting": "[1]; single dose 10 mg", "result": "137 (8.92) ng⋅hour/mL"}, {"measurement": "AEA AUC0–t", "setting": "[1]; single dose 20 mg", "result": "149 (6.20) ng⋅hour/mL"}, {"measurement": "AEA AUC0–t", "setting": "[1]; single dose 40 mg", "result": "160 (26.42) ng⋅hour/mL"}, {"measurement": "AEA AUC0–t", "setting": "[1]; single dose 100 mg", "result": "188 (22.4) ng⋅hour/mL"}, {"measurement": "increase in plasma AEA AUC compared with placebo", "setting": "[1]; single dose 100 mg", "result": 12.5, "unit": "fold"}, {"measurement": "return of AEA to baseline", "setting": "[1]; single doses", "result": "> 72", "unit": "hours post dose"}, {"measurement": "apparent maximum FAAH inhibition", "setting": "[2]; 5 mg and above, visual inspection", "result": "> 97", "unit": "%"}, {"measurement": "duration of FAAH inhibition by more than 90%", "setting": "[2]; doses above 2.5 mg", "result": "at least 72 hours"}, {"measurement": "FAAH activity inhibited", "setting": "[2]; doses above 2.5 mg, for at least 72 hours", "result": "more than 90%"}, {"measurement": "FAAH inhibition", "setting": "[2]; single dose 0.25 mg, visual inspection", "result": "more than 50%"}]}
